The results in this text go back to ChEMBL document CHEMBL1221173, “Dynamic imaging of protease activity with fluorescently quenched activity-based probes” (Nat Chem Biol, 2005).

Activity calls are given as the source filed them. No cut-off for these calls is given here.

Data set [1] can be described thus: Cytotoxicity against mouse NIH/3T3 cells. The following applies: nih3t3. The data set is classed as cell-based.
In data set [2] the target is Cathepsin S (Homo sapiens) (UniProt P25774). The data set is described as follows: Binding affinity to recombinant cathepsin S assessed as protein labeling at 0.1 to 10 uM after 30 mins using SDS-PAGE and Typhoon laser flatbed canning method.
Cathepsin S (Homo sapiens), sequence (P25774 115-331 limits assumed): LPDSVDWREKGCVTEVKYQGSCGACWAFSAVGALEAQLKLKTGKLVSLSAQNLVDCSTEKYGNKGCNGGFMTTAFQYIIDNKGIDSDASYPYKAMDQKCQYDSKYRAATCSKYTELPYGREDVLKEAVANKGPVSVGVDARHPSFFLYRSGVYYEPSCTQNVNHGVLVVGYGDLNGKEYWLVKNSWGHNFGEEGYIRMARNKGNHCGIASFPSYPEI
The target of data set [3] is Procathepsin L (Homo sapiens) (UniProt P07711). The data set is described as follows: Inhibition of human cathepsin L using Z-FR-AMC substrate assessed as inhibition association constant by fluorimetric assay. An outline of the steps: (§1)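 Cathepsin B or L (1 nM final) with inhibitor at 10–2,000 nM plus 10 µM substrate (Z-RR-AMC for B, Km 114 µM; Z-FR-AMC for L, Km 7.1 µM), 3.5% DMSO. AMC fluorescence (Ex 370/Em 460 nm) read continuously for 30 min. k_app from inhibition curves converted to k_ass = k_app(1+[S]/K_M).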
Procathepsin L (Homo sapiens), sequence (P07711 114-333 limits assumed): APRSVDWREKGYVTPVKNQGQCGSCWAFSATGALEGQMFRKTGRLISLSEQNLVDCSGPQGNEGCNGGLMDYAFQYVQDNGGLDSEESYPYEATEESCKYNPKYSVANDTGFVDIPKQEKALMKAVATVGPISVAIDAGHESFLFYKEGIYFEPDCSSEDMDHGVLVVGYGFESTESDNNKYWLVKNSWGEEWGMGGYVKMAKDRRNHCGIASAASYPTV

Data set [4] has as its target T1, Procathepsin L (Mus musculus) (UniProt P06797).
T1 sequence (whole entry): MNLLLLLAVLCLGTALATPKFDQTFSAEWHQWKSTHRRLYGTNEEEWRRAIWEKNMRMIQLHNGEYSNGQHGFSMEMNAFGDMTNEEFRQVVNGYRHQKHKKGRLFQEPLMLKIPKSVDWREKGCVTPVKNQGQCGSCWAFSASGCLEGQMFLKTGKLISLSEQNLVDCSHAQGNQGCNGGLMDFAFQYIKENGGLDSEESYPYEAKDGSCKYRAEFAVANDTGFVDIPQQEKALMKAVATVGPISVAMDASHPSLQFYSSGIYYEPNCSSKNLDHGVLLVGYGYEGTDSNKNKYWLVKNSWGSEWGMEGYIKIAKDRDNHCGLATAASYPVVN
The data set is described as follows: Binding affinity to cathepsin L in mouse NIH/3T3 cells assessed as protein labeling at 1 uM after 30 mins using SDS-PAGE and Typhoon laser flatbed canning method. The data set is classed as cell-based. The following applies: NIH3T3. Summed up: (§2)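 NIH-3T3 monolayers seeded one day before. Pretreated 1 h with JPM-OEt (50 µM) or 0.1% DMSO, then probe added to medium at pH 7.4 (final DMSO 0.2%) for the indicated times. Cells PBS-washed and lysed in SDS sample buffer, then boiled. Equal protein run on 12% SDS-PAGE, gel scanned at Ex/Em 532/580 nm.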

In data set [5] the target is Cathepsin B (Bos taurus) (UniProt P07688). The data set is described as follows: Inhibition of bovine cathepsin B using Z-RR-AMC substrate assessed as inhibition association constant by fluorimetric assay. Summed up:
as §1

For data set [6], the target named is Cathepsin B (Mus musculus) (UniProt P10605). The data set is described as follows: Binding affinity to cathepsin B in mouse NIH/3T3 cells monolayers assessed as protein labeling at 1 uM after 4 to 5 hrs by fluorescence microscopy. The data set is classed as cell-based. The following applies: NIH3T3. Summed up: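 Live NIH-3T3 cells on glass coverslips, pretreated 1 h with JPM-OEt (50 µM) or 0.1% DMSO. Probe (1 µM) added to growth medium, pH 7.4, for 4–5 h. Moved to phenol red-free medium with LysoTracker (50 nM final) for lysosome co-localization, then imaged by inverted fluorescence microscopy. Some cells first washed 3 h in medium with JPM-OEt or DMSO.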
Cathepsin B (Mus musculus), sequence (P10605 80-333 limits assumed): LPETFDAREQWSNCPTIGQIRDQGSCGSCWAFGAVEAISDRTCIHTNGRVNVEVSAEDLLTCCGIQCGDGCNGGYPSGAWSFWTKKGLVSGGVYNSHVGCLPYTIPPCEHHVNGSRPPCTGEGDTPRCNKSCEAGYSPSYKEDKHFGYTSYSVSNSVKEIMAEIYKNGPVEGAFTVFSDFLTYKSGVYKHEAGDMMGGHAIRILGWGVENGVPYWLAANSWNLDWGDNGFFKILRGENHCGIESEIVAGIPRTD

Data set [7] is described as follows: Binding affinity to recombinant cathepsin X assessed as protein labeling at 0.1 to 10 uM after 30 mins using SDS-PAGE and Typhoon laser flatbed canning method.
Data set [8] concerns the target Cathepsin B (Mus musculus) (UniProt P10605). The data set is described as follows: Binding affinity to cathepsin B in mouse NIH/3T3 cells assessed as protein labeling at 1 uM after 30 mins using SDS-PAGE and Typhoon laser flatbed canning method. It counts as cell-based. Particulars: NIH3T3. Summed up: as §2
Data set [9] deals with Cathepsin B (Homo sapiens) (UniProt P07858). The data set is described as follows: Binding affinity to cathepsin B in 8 day old human MCF10A cells grown on reconstituted basement membrane assessed as protein labeling exposed to 1 uM for 3 hrs followed by washing overnight with growth media by confocal fluorescence microscopy. The data set is classed as cell-based. The following applies: MCF-10A. Summed up:
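Day 8 three-dimensional MCF-10A cultures on reconstituted basement membrane, grown without probe. Treated with 1 µM probe for 3 h in assay medium (2% horse serum, 5 ng/ml EGF), washed overnight, then cold-methanol fixed. Immunostained overnight at 4 °C with rabbit anti-human cathepsin B, then secondary antibody and DAPI. Imaged by confocal microscopy.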

For data set [10] the target is unchanged. The data set is described as follows: Binding affinity to cathepsin B in human MCF10A cells grown on reconstituted basement membrane exposed to 1 uM compounds assessed as protein labeling after 3 days by confocal fluorescence microscopy. The following applies: MCF-10A.
The target in data set [11] is Procathepsin L (Homo sapiens) (UniProt P07711). The data set is described as follows: Binding affinity to human recombinant cathepsin L assessed as protein labeling at 0.1 to 10 uM after 30 mins using SDS-PAGE and Typhoon laser flatbed canning method. Summed up:
(§3)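 Recombinant enzyme (cathepsin B, bovine, 0.4 µg; cathepsin L, human, 0.7 µg) in pH 5.5 acetate buffer (50 mM acetate, 2 mM DTT, 5 mM MgCl₂). Optional 30 min pretreatment at 25 °C with general papain-family inhibitor JPM-OEt (25 µM), or DMSO. Probe at increasing concentrations for 30 min. Stopped with SDS sample buffer, SDS-PAGE, gel fluorescence scanned.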

Data set [12] concerns the target Cathepsin B (Bos taurus) (UniProt P07688). The data set is described as follows: Binding affinity to bovine recombinant cathepsin B assessed as protein labeling at 0.1 to 10 uM after 30 mins using SDS-PAGE and Typhoon laser flatbed canning method. Summed up:
as §3

The target of data set [13] is Procathepsin L (Homo sapiens) (UniProt P07711). The data set is described as follows: Binding affinity to cathepsin L in human MCF10A cells grown on reconstituted basement membrane exposed to 1 uM compounds assessed as protein labeling after 3 days by confocal fluorescence microscopy. The following applies: MCF-10A.

As for `COc1ccc(-c2ccc3n2[B-](F)(F)[N+]2=C(C)C(CCC(=O)NCCCCCC(=O)NCCCC[C@@H](NC(=O)[C@@H](Cc4ccccc4)NC(=O)OCc4ccccc4)C(=O)COC(=O)c4c(C)cccc4C)=C(C)C2=C3)cc1`, the Activity result in data set [1] is on record as “Non-toxic”. Also, the result in data set [2], in data set [4], in [6], in data set [7], in data set [8] and in data set [9] was Active. The result in data set [10], in [11], in [12] and in data set [13] was Active. Besides, the INH in data set [3] was determined as 2580 M⁻¹ s⁻¹; in [5], 1260 M⁻¹ s⁻¹.

Take `COc1ccc(-c2ccc3n2[B-](F)(F)[N+]2=C(C)C(CCC(=O)NCCCCCC(=O)NCCCC[C@@H](NC(=O)[C@H](N)Cc4ccccc4)C(=O)COC(=O)c4c(C)cccc4C)=C(C)C2=C3)cc1`: the values for the INH in data set [3] and in data set [5] were 296000 M⁻¹ s⁻¹ and 38500 M⁻¹ s⁻¹, respectively.

In the case of `COc1ccc(-c2ccc3n2[B-](F)(F)[N+]2=C(C)C(CCC(=O)NCCCCCC(=O)NCCCC[C@@H](NC(=O)[C@@H](Cc4ccccc4)NC(=O)OCc4ccccc4)C(=O)COC(=O)CNC(=O)C4CCN(S(=O)(=O)c5ccccc5-c5c6cc/c(=[N+](/C)c7ccccc7)cc-6oc6cc(Nc7ccccc7)ccc56)CC4)=C(C)C2=C3)cc1`, the Activity entry in data set [1] is recorded as “Non-toxic”. Further, the outcome in [2], in [4], in data set [6], in [7], in data set [10] and in data set [11] was Active. Further, the result in [12] and in data set [13] was Active. Besides, the INH in data set [3] worked out at 7000 M⁻¹ s⁻¹; in data set [5], 275 M⁻¹ s⁻¹. For the same molecule, the result in data set [8] was inactive.

Regarding `COc1ccc(-c2ccc3n2[B-](F)(F)[N+]2=C(C)C(CCC(=O)NCCCCCC(=O)NCCCC[C@@H](NC(=O)[C@@H](Cc4ccccc4)NC(=O)OC(C)(C)C)C(=O)COC(=O)c4c(C)cccc4C)=C(C)C2=C3)cc1`, the values for the INH in data set [3] and in [5] were 1180 M⁻¹ s⁻¹ and 212 M⁻¹ s⁻¹, respectively.
